According to PubChem BioAssay AID465 (The Scripps Research Institute Molecular Screening Center, 2006):
About 130 (0.21%) of roughly 62,000 compounds were called active. The sample as a whole holds a higher share of actives than the screen did. Values without a mark were called inactive.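 How the source made its calls: active means inhibition above the mean of all tested compounds plus 3 SD (cut at about 40% in these data); inactive means the rest.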

Assay: inhibitors of PMA/ionomycin-induced NF-kB reporter, primary screen, antigen receptor NF-kB inhibitor project, cell-based, HEK-293 luciferase reporter, luminescence (AID 465);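 further: 0% = stimulated DMSO wells and 100% = 10 µM reference inhibitor 5653914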
Details: HEK-293 NF-kB luciferase reporter, at 3 µM, stronger effect = higher value
How it was run: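 Signal: luciferase luminescence; Material: HEK-293 cells with stable firefly luciferase reporter driven by four HIV NF-kB elements; Probe or stimulus: PMA with ionomycin; Replication: tested once; Times: 1 h compound pretreatment, then 16 h stimulation at 37 °C, 5% CO2; Benchmarks: DMSO and 10 µM reference inhibitor; Evaluation: per-plate % inhibition versus controls.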

SMILES	inhibition
O=C(OCC(=O)N1CCCC1)c1ccco1	9.6%
Cc1ccc(C)c(S(=O)(=O)N2CC(=O)Nc3ccccc32)c1	13.2%
COC(=O)[C@H](C(C)C)n1c(C)c(C(C)=O)c(C(C)=O)c1C	-9.6%
COc1ccc(OC)c(NC(=O)CSc2nc3cccnc3n2C)c1	18.9%
COc1ccc(O)c(C(=O)c2cnc3onc(C(C)C)c3c2)c1	8.8%
CCCn1cc(SCC(N)=O)c2ccccc21	2.8%
CCN(CC)CCCN1C(=O)C(=O)/C(=C(/O)c2c(C)nc3ccccn23)C1c1ccc(C)o1 (stereo not drawn)	13.6%
CCOC(=O)c1cccc(NC(=O)C2CCCN(S(=O)(=O)c3cnc[nH]3)C2)c1 (stereo not drawn)	11.6%
O=C(Cc1nn[nH]n1)NCCC1=CCCCC1	4.2%
CNC(=O)c1nnn(-c2ccccc2)c1C(=O)NC	14%
Cc1csc(NC(=O)C2CCCN2C(=O)OCC(C)C)n1 (stereo not drawn)	3.7%
c1n[nH]c(NCc2ccc3c(c2)OCO3)n1	0.1%
O=S(=O)(NCc1cccnc1)c1ccc(Br)s1	10.6%
O=C(NC(=O)c1ccc(Cl)c(Cl)c1)OC1CCS(=O)(=O)C1 (stereo not drawn)	21.6%
Cc1cccc(-n2c(N)c(C(=O)N3CCN(C)CC3)sc2=S)c1	8.2%
Cn1c(=O)c2c(nc(SCCNS(=O)(=O)c3ccccc3)n2C)n(C)c1=O	11.9%
O=C(CCC(=O)N1CCN(S(=O)(=O)c2ccccc2)CC1)NC1CCCc2ccccc21 (stereo not drawn)	15.4%
O=C(c1ccc2c(c1)OCCO2)C1CCN(S(=O)(=O)c2cccc(F)c2)CC1	6.7%
N#CC1=C(N)OC2=C(C(=O)CCC2)C1C1CC=CCC1 (stereo not drawn)	16.6%
COc1cccc(NC(=O)Cn2cnc3sc(C)c(S(=O)(=O)N4CCN(C)CC4)c3c2=O)c1	11.9%
Cn1c(=O)n(C)c2cc(C(=O)Nc3ccc4c(c3)OCO4)ccc21	40.7% (active)
Cc1cccc(NC(=O)C2CCCN2S(=O)(=O)c2ccc(F)cc2)c1C (stereo not drawn)	19.8%
CC(=O)N1CCN(c2ccc(NCc3ccc(C(C)C)cc3)cc2)CC1	-0.9%
Cc1cc(C(=O)OCC(=O)NCc2ccco2)c(C)n1-c1ccccc1	41.7% (active)
CCC(c1nnnn1C1CCCC1)N(Cc1cccs1)Cc1cc2cccc(C)c2[nH]c1=O (stereo not drawn)	1.1%

SMILES	inhibition
CCOCCc1c(O)nc(SCC(=O)NCc2ccco2)[nH]c1=O	2.4%
COc1cccc(N(CC(=O)Nc2cccc(F)c2)S(C)(=O)=O)c1	22.4%
CC(Sc1nncn1C)C(=O)Nc1ccccc1-c1ccccc1 (stereo not drawn)	14.4%
O=C(Nc1cccc2c1CCCC2)C1CCN(C(=O)NC2CCCCC2)CC1	16.4%
Cc1ccc(NC(=O)CN2CCC3(O)CCCCC3C2c2ccc3c(c2)OCO3)c(C)c1 (stereo not drawn)	0.9%
CC(C)(C)NC(=O)Cn1nnc(-c2ccccc2Cl)n1	-10.7%
CC1CCCN(Cc2nc3c(c(=O)n(C)c(=O)n3C)n2Cc2cccc3ccccc23)C1 (stereo not drawn)	30.3%
Cc1nn(-c2ccccc2)c(C)c1C(=O)OCC(=O)NC(=O)NC1CCCCC1	8.4%
CCOC(=O)N1CCN(S(=O)(=O)c2ccc(C(=O)Nc3ccc(F)cc3F)cc2)CC1	17.4%
COc1ccc(-c2nnn(CC(=O)N(CCO)C(C(=O)NC3CCCC3)c3ccc(F)cc3)n2)cc1 (stereo not drawn)	24%
O=S(N1CCCCCC1)C12CC3CC(CC(C3)C1)C2 (stereo not drawn)	19.1%
C=CCc1cccc2cc(C(=O)N3CCN(C(=O)OCC)CC3)c(=O)oc12	-6.7%
CCCC(=O)Nc1nnc(CC(=O)OCC)s1	9.9%
CCCC(NC(=O)c1ccccc1)c1nc2ccccc2n1Cc1ccc(C(=O)OC)o1 (stereo not drawn)	17.4%
Cc1nnc(SCC(=O)N(C(C)C)C(C)C)nc1C	6.1%
CCOC(=O)CSc1nncc2ccc(OC)c(OC)c12	2%
O=C(NCCCCO)C(F)(F)C(F)(F)C(F)(F)C(=O)NCCCCO	13.3%
Cc1noc(/C=C/N(C)C)c1S(=O)(=O)N1CCCC(C(=O)NCc2ccco2)C1 (stereo not drawn)	5%
Cc1ccnc(N2CCC(C(=O)NC3CCCCCC3)CC2)n1	11.5%
CC(=O)Nc1ccc(S(=O)(=O)N2CCCC2C(=O)O)cc1 (stereo not drawn)	6.9%
C/C(=C\C(=O)c1cccnc1)Nc1ccc(C)c(C)c1	-5%
CCOc1ccc(OCc2ccc(C(=O)Nc3cccc(C)n3)o2)cc1	-17.7%
O=C(CSC1=NCCS1)Nc1nc(-c2ccccc2)cs1	-2.2%
CCC(=O)Nc1ccccc1C(=O)N1CCN(Cc2ccccc2)CC1	9.5%
Cc1cccc2cc(CN(Cc3ccc4c(c3)OCO4)Cc3nnnn3C3CCCC3)c(=O)[nH]c12	26.6%

SMILES	inhibition
CC(C)CCn1c(CN(C)Cc2ccccc2)nc2c1c(=O)n(C)c(=O)n2C	10.4%
O=P(c1cccs1)(c1cccs1)c1cccs1	22.9%
CCCS(=O)(=O)C(=C1Nc2ccccc2N1)S(=O)(=O)CCC	3.3%
O=C(CN1C2CCC1CC(NC(=O)C1CC1)C2)NCc1ccccc1 (stereo not drawn)	7.7%
O=C1NC(c2ccncc2)Nc2sc3c(c21)CCCC3 (stereo not drawn)	8%
CCOC(=O)N1CCN(C(=O)c2nn(-c3ccc(C)cc3)c(=O)c3c2c2ccccc2n3C)CC1	20.4%
CCOC(=O)c1cnc(SCC(=O)NCc2ccco2)nc1N	-2%
CCOC(=O)CSc1nnc(CNC(=O)c2cccs2)n1-c1cc(OC)ccc1OC	9.1%
Cc1ccc(OS(=O)Nc2cccc3nccnc23)cc1 (stereo not drawn)	8.8%
COc1cc(Cl)c(C)cc1NC(=O)CSc1nnc(-c2ccco2)n1CC(C)C	14.8%
CCOC(=O)N1CCN(C(=O)COc2ccc(Br)cc2)CC1	3.3%
COc1ccc(C(=O)Nc2ccc3c(c2)OCO3)cc1OC	-6.2%
COc1ccc(N=Cc2c(O)[nH]c3ccccc23)cc1OC	-16.7%
CCN1C(=O)C(C(=O)NC(C)c2ccccc2)C2CC1(C)Oc1ccccc12 (stereo not drawn)	14.7%
O=C(Nc1c(C(=O)N2CCCCC2)cnn1-c1ccccc1)c1ccco1	-3.8%
CNC(=O)CN1C(=O)c2ccccc2S1(=O)=O	16.9%
Cc1cc(C)c(S(=O)(=O)NCCCN2CCOCC2)cc1Br	11.3%
O=C(NC1CCCCC1)C1CCCN(S(=O)(=O)c2cccs2)C1 (stereo not drawn)	10.2%
CCCCN(C)Cc1c(C)[nH]c2ccc(Cl)cc2c1=O	9.1%
CCN(CC)S(=O)(=O)c1cc(C(=O)Nc2ccccn2)ccc1C	-11.3%
CCOC(=O)N1CCN(C(=O)c2cc3c(ccc4ccccc43)oc2=O)CC1	12.5%
CCCCC(CC)C(=O)Nc1ccc(Cl)cn1 (stereo not drawn)	-0.6%
CCCCc1nc2c(=O)[nH]c3ccccc3c2o1	7.6%
O=C(NCCN1CCOCC1)[C@H](Cc1ccccc1)N1C(=O)c2ccccc2C1=O	3.6%
Cc1ccn2cc(C(=O)NC3CCN(Cc4ccccc4)CC3)nc2c1	6.4%

SMILES	inhibition
Cc1nnc(Sc2nc3c(c(=O)[nH]c(=O)n3C)n2Cc2ccccc2)s1	-1.3%
CCOc1ncccc1C(=O)OCc1cn2cc(Cl)ccc2n1	7.4%
CCCCN=C(N)/C(C(=O)OCC)=C(\O)c1ccc(OC)cc1	7.4%
Cc1c(C(=O)N2CC(C)OC(C)C2)sc2nc(-c3ccccc3)cn12 (stereo not drawn)	-1.4%
CCc1cc(=O)oc2cc(OCC(=O)N3CCCc4ccccc43)ccc12	12.9%
O=C(COC(=O)C12CC3CC(CC(C3)C1)C2)NCc1ccco1	3.7%
CC(C)Cc1ccc(S(=O)(=O)N2CCN(C(=O)c3ccco3)CC2)cc1	9.1%
C=CCC(NCCCO)c1cccc(OC)c1OC (stereo not drawn)	7.1%
CC(=O)Nc1ccc(NS(=O)(=O)c2cc(C)sc2C)cc1	11.3%
CCNC(=O)CCc1nc(-c2ccc(C(C)(C)C)cc2)no1	79.1% (active)
COc1cccc2c(C)c(C(=O)O)[nH]c12	48.7% (active)
COc1ccc(C)cc1NC(=O)c1[nH]c(C)c(C(C)=O)c1C	8.7%
CCCCCN(C(=O)NC(=O)Nc1ccccc1OC)S(C)(=O)=O	7.9%
O=C(CSc1ncccn1)NC(=O)NCc1ccccc1	13.2%
CCC(C)(C)n1nnnc1C(c1ccccc1OC)N1CCSCC1 (stereo not drawn)	9.6%
Cc1nc2c(-c3ccc(F)cc3)c(C)nn2c(C)c1CCC(=O)N1CCN(c2ccccn2)CC1	0.2%
CC1(C)CC(=O)C2=C(C1)NCN(CCCN1CCOCC1)C2	3.7%
CCCCOc1ccc(-c2nnc(-c3ccco3)o2)cc1	-34%
O=C(c1ccco1)N1CCN(C(=O)c2ccc(COc3ccc(F)cc3)o2)CC1	7%
CC1CN(C(=O)CN2C(=O)NC(C)(c3ccccc3)C2=O)CC(C)O1 (stereo not drawn)	6.5%
O=C(NCCN=C1NS(=O)(=O)c2ccccc21)c1ccc(S(=O)(=O)N2CCOCC2)cc1	11.1%
Cc1[nH]c2ccccc2c1C(=O)CSCC(=O)O	16%
Cc1nc2ccc(S(=O)(=O)NCC(=O)O)cc2s1	-0.6%
